Tests used:
[1] = organism: Rattus norvegicus; assay: Selectivity ratio of IC50 for Sprague-Dawley rat MAO-A to IC50 for Sprague-Dawley rat MAO-B
[2] = biological target: T1, Amine oxidase [flavin-containing] A (Rattus norvegicus, UniProt P21396); assay: Inhibition of MAO-A in Sprague-Dawley rat brain homogenate using kynuramine as substrate preincubated for 10 mins measured by fluorimetric assay; format: tissue-based
T1 sequence (P21396 whole entry): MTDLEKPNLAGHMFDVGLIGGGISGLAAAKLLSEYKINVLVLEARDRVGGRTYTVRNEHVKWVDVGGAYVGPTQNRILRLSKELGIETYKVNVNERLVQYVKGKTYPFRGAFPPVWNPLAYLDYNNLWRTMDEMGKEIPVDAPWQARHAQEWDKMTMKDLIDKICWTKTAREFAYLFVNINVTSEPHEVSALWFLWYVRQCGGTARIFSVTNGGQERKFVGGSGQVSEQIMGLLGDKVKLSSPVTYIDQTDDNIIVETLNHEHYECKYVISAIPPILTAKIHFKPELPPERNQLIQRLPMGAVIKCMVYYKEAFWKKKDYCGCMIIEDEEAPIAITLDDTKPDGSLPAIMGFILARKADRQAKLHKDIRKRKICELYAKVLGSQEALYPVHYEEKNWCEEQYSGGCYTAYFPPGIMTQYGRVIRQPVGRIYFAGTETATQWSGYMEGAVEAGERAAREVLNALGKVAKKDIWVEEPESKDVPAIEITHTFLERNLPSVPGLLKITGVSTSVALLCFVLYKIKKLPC
Outline: (§1)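 Rat brain homogenate was the enzyme source, with protein measured by Bradford against a BSA standard. Fluorometric MAO assay used kynuramine substrate in the presence of isoform-specific inhibitors. Test inhibitor was preincubated with homogenate for 10 min. IC50 came from plots of % residual activity relative to enzyme treated identically without inhibitor.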

[3] = biological target: T2, Amine oxidase [flavin-containing] B (Rattus norvegicus, UniProt P19643); assay: Inhibition of MAO-B in Sprague-Dawley rat brain homogenate using kynuramine as substrate preincubated for 10 mins measured by fluorimetric assay; format: tissue-based
T2 sequence (P19643 whole entry): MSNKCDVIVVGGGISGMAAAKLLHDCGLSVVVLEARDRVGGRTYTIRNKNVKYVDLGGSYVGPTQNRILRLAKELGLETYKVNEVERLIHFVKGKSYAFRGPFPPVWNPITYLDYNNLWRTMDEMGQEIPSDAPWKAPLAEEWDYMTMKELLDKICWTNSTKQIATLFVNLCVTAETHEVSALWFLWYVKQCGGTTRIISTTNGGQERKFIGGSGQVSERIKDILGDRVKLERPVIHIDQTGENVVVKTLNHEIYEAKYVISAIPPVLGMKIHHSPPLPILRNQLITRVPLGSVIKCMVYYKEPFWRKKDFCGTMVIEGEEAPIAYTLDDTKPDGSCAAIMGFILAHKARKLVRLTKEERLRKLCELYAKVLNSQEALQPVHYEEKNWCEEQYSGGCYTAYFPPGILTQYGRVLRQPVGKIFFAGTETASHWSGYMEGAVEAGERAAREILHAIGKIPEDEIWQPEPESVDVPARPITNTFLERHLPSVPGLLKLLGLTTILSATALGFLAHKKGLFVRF
Outline: as §1

[4] = biological target: T2, Amine oxidase [flavin-containing] B; assay: Competitive inhibition of MAO-B in Sprague-Dawley rat brain homogenate by Lineweaver-Burk plot analysis; format: tissue-based
Outline: (§2)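 Kinetic mode of the same homogenate kynuramine fluorometric assay. Reciprocal MAO activity was plotted against reciprocal kynuramine concentration (Lineweaver–Burk), each at three inhibitor levels including zero, run separately for MAO-A and MAO-B.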

[5] = biological target: T1, Amine oxidase [flavin-containing] A; assay: Competitive inhibition of MAO-A in Sprague-Dawley rat brain homogenate by Lineweaver-Burk plot analysis; format: tissue-based
Outline: as §2

SMILES	Ratio IC50 [1]	IC50 [2] [µM]	IC50 [3] [µM]	inhibition (INH) [4]	inhibition (INH) [5]
O=C(/C=C/C=C/c1ccc2c(c1)OCO2)N1CCCCC1 [PIPERINE]	1.55	0.404	0.26		
CCOC(=O)/C=C/C=C/c1ccc2c(c1)OCO2	22.8	7.55	0.33		
C(/C=C/c1ccc2c(c1)OCO2)=C\CN1CCCCC1		> 100	> 100		
O=C(CCCCc1ccc2c(c1)OCO2)N1CCCCC1 [TETRAHYDROPIPERINE]		> 100	1.97		
O=C(C1C=CC(c2ccc3c(c2)OCO3)C(/C=C/c2ccc3c(c2)OCO3)C1C(=O)N1CCCCC1)N1CCCCC1 (stereo not drawn)		> 100	> 100		
CCCCNC(=O)/C=C/C=C/c1ccc2c(c1)OCO2		> 100	0.33		
CC(=O)Oc1ccc(/C=C/C=C/C(=O)N2CCCCC2)cc1OC(C)=O	1.71	1.28	0.75		
CN1CCN(C(=O)/C=C/C=C/c2ccc3c(c2)OCO3)CC1	2.12	2.04	0.96		
CCCNC(=O)/C=C/C=C/c1ccc2c(c1)OCO2	81.5	3.66	0.045	Active	Active
COC(=O)CCCCc1ccc2c(c1)OCO2	1.76	3.17	1.8		
O=C(/C=C/C=C/c1ccc(O)c(O)c1)N1CCCCC1	0.51	0.8	1.57		
CCCCNC(=O)CCCCc1ccc2c(c1)OCO2	4.59	16.1	3.5		
CCCNC(=O)CCCCc1ccc2c(c1)OCO2		> 100	> 100		
CCN(CC)C(=O)CCCCc1ccc2c(c1)OCO2	2.98	5.21	1.75		
O=C(O)/C=C/C=C/c1ccc2c(c1)OCO2 [PIPERIC ACID]	1.35	18.3	13.6		
CCN(CC)C(=O)/C=C/C=C/c1ccc2c(c1)OCO2	49	3.82	0.078		
CN1CCN(C(=O)CCCCc2ccc3c(c2)OCO3)CC1		> 100	> 100		
CCOC(=O)CCCCc1ccc2c(c1)OCO2	4.53	5.57	1.23		
COC(=O)/C=C/C=C/c1ccc2c(c1)OCO2 [METHYL PIPERATE]	11.9	2.74	0.23		
